# Data reported in ChEMBL document CHEMBL4387734, “Design and synthesis of a novel series of cyanoindole derivatives as potent γ-secretase modulators” (Bioorg Med Chem Lett, 2019).
# Columns and labels:
# [1] = Inhibition of gamma secretase in mouse Neuro2 cells expressing endogenous levels of amyloid precursor protein assessed as reduction in Abeta42 levels incubated for 18 hrs by sandwich ELISA; assay type: cell-based
# In short: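 IC50 as concentration reducing Aβ42 by 50%; mean of at least 2 determinations; mouse assay.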
# [2] = molecular target: Gamma-secretase (Homo sapiens) (UniProt Q96BI3+Q9NZ42+Q8WW43+P49768+Q92542+P49810); assay: Inhibition of gamma secretase in human SKNBE2 cells expressing human APP695 assessed as increase in Abeta38 levels at 10 uM incubated for 18 hrs by sandwich ELISA; assay type: cell-based; design: scale not given: the % may be the effect or the level left
# [3] = Drug concentration in mouse plasma at 30 mg/kg, po measured after 4 hrs by LC/MS/MS method; assay type: ADME, organism-based
# In short: (§1)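 Mice dosed orally at 30 mg/kg; plasma and brain sampled 4 h post-dose; compound quantified by qualified research LC–MS/MS; brain/plasma ratio at 4 h.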
# [4] = Drug concentration in mouse brain at 30 mg/kg, po measured after 4 hrs by LC/MS/MS method; assay type: ADME, organism-based; settings: read-out: Drug uptake; in short: as §1
# Mus musculus [5] = assay: In vivo inhibition of gamma secretase in mouse assessed as assessed as reduction in Abeta42 levels in brain at 30 mg/kg, po measured after 4 hrs relative to control; assay type: functional
# Gamma-secretase = assay: Inhibition of gamma secretase in human SKNBE2 cells expressing human APP695 assessed as reduction in Abeta42 levels incubated for 18 hrs by sandwich ELISA
# [6] = Fraction of unbound in rat brain
# [7] = Free drug concentration in mouse brain; assay type: ADME, tissue-based; settings: in vivo
# In short: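 Free brain concentration calculated as fu,b × total brain level (μM), mouse 30 mg/kg p.o., 4 h.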
# Mus musculus [8] = assay: In vivo inhibition of gamma secretase in mouse increase in Abeta38 levels in brain at 30 mg/kg, po measured after 4 hrs relative to control; design: scale not given: the % may be the effect or the level left
SMILES,IC50 [1],Activity [2],concentration at 4 h [3],concentration at 4 h [4],inhibition in vivo at 30 mg/kg (Mus musculus [5]),IC50 (Gamma-secretase),Fu [6],Drug uptake(free) [7],Activity (Mus musculus [8])
CCc1cc(CCC#N)ccc1N1CCc2c(C)nc(Nc3ccc(C#N)cc3)nc21,780 nM,240%,,,,,,,
COc1c(C#N)ccc2[nH]c(-c3nc4n(n3)CCO[C@H]4c3cccc(F)c3C(F)(F)F)cc12,59 nM,,1700 nM,9.6 µM,2%,59 nM,0.09%,0.009 µM,19%
COc1c(C#N)ccc2[nH]c(-c3nc4n(n3)CCCC4c3ccc(F)cc3C)cc12 (racemic),28 nM,,750 nM,0.69 µM,45%,25 nM,,,-9%
COc1c(C#N)ccc2[nH]c(-c3cn4c(n3)[C@H](c3cc(C(F)(F)F)ccc3F)OCC4)cc12,74 nM,,10600 nM,16.3 µM,35%,41 nM,,,41%
COc1c(C#N)ccc2[nH]c(-c3cn4c(n3)[C@H](c3ccc(F)cc3C)OCC4)cc12,16 nM,,9200 nM,6.9 µM,45%,23 nM,0.23%,0.016 µM,122%
COc1c(C#N)ccc2[nH]c(-c3nc4n(n3)CCO[C@H]4c3cccc(F)c3C)cc12,19 nM,,2500 nM,5.5 µM,33%,31 nM,0.17%,0.009 µM,60%
